Active and inactive are the calls of the source. The calls are words filed in the database; no cut-off is given here. Where a SMILES comes first, the peptide text is derived from it. [ ]: non-standard residue; d: D form. The star is where a group is joined. Benzoyl(4-TriPhPorphyrinyl) = O=C(c1ccc(-c2c3nc(c(-c4ccccc4)c4ccc([nH]4)c(-c4ccccc4)c4nc(c(-c5ccccc5)c5ccc2[nH]5)C=C4)C=C3)cc1)*; X1 = C[n+]1ccc(-c2c3nc(c(-c4cc[n+](C)cc4)c4ccc([nH]4)c(-c4cc[n+](C)cc4)c4nc(c(-c5ccc(C(=O)*)cc5)c5ccc2[nH]5)C=C4)C=C3)cc1; His(π-Me) = Cn1cncc1C[C@H](N)C(=O)O
Experiments:
[1] = Drug uptake in human HFFF2 cells assessed as increase in red fluorescence at 5 uM incubated for 60 to 3 hrs mins followed by irradiated with 13.5 J cm'-2 of blue light by flow cytometry; format: ADME, cell-based; conditions: hfff2, 5 µM
Escherichia coli [2] = assay: Drug uptake in Escherichia coli ATCC 25922 assessed as increase in red fluorescence at 5 uM incubated for 60 mins by flow cytometry; format: ADME, organism-based; conditions: in vivo, 1 h
How it was run: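 Stationary-phase cells grown overnight in BHI at 37 °C, washed twice, resuspended in PBS pH 7.3 at ~2 × 10^7 cells/mL. Exposed to PS in the dark at room temperature for 60 min, then analysed directly or after three PBS washes (centrifugation at 10 000g for 5 min). Read-out is cell-associated porphyrin red fluorescence by flow cytometry; background taken from cells without PS.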

Staphylococcus aureus [3] = assay: Photoinactivation of methicillin-resistant Staphylococcus aureus ATCC BAA-44 at 0.5 to 1 uM incubated for 60 mins followed by irradiated with 13.5 J cm'-2 of blue light; format: functional, organism-based
How it was run: (§1)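 Stationary-phase overnight BHI cultures (37 °C) were washed and resuspended in PBS (pH 7.3) at ~2 × 10^7 cells/mL, then incubated with PS in the dark at rt for 60 min. Suspensions were left unwashed or washed three times with PBS. They were irradiated with blue light (390–460 nm, 15.2 mW cm−2) to 13.5 J cm−2. Serial 10-fold dilutions were plated in duplicate on BHI agar and cfu counted after overnight growth at 37 °C. Experiments were repeated at least three times.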

[4] = Drug uptake in human HFFF2 cells assessed as increase in red fluorescence at 5 uM incubated for 60 to 3 hrs mins followed by irradiated with 13.5 J cm'-2 of blue light measured after drug washout by flow cytometry; format: ADME, cell-based; conditions: hfff2, 5 µM
Staphylococcus aureus [5] = assay: Drug uptake in methicillin-resistant Staphylococcus aureus ATCC BAA-44 assessed as increase in red fluorescence at 1.5 uM incubated for 60 mins measured after drug washout by flow cytometry; format: ADME, organism-based; conditions: in vivo, 1 h
How it was run: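 Stationary-phase overnight BHI cultures (37 °C) were washed twice and resuspended in PBS (pH 7.3) at ~2 × 10^7 cells/mL. They were then analysed by flow cytometry for cell-associated red porphyrin fluorescence, either unwashed or after three PBS washes (10 000g, 5 min). Cells without PS set the background fluorescence.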

[6] = Drug uptake in human HFFF2 cells assessed as increase in red fluorescence at 5 uM incubated for 60 to 3 hrs mins followed by irradiated with 13.5 J cm'-2 of blue light by fluorescence microscopic analysis; format: ADME, cell-based; conditions: hfff2, 5 µM
[7] = Photoinactivation of human HFFF2 cells at 3 uM incubated for 60 mins followed by irradiated with 13.5 J cm'-2 of blue light; format: cell-based; conditions: hfff2, 1 h
How it was run: (§2)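 HFFF2 fibroblasts were grown in DMEM with 10% FBS at 37 °C and 5% CO2, seeded at 7 × 10^3 cells/well and grown 48 h. Cells were incubated 60 min in the dark with PS in medium with 3% FBS, washed twice with PBS containing Ca2+/Mg2+, and irradiated in PBS with 13.5 J cm−2 of blue light. After 24 h in 10% FBS medium, viability was read by MTS (1.5 h, A492) as % of untreated control.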

[8] = Drug uptake in human HFFF2 cells in assessed as increase in red fluorescence at 5 uM incubated for 60 to 3 hrs mins by flow cytometry; format: ADME, cell-based; conditions: hfff2, 5 µM
Escherichia coli [9] = assay: Photoinactivation of Escherichia coli ATCC 25922 assessed as log reduction of CFU at 15 uM incubated for 60 mins followed by irradiated with 13.5 J cm'-2 of blue light measured after drug washout; format: functional; how it was run: as §1
[10] = Photoinactivation of human HFFF2 cells incubated for 60 mins followed by irradiated with 13.5 J cm'-2 of blue light; format: cell-based; conditions: HFFF2, light or radiation study, 1 h
[11] = Photoinactivation of human HFFF2 cells at 5 uM incubated for 60 mins followed by irradiated with 13.5 J cm'-2 of blue light; format: cell-based; conditions: hfff2, 1 h; how it was run: as §2
Escherichia coli [12] = assay: Photoinactivation of Escherichia coli ATCC 25922 assessed as log reduction of CFU at 5 uM incubated for 60 mins followed by irradiated with 13.5 J cm'-2 of blue light measured after drug washout; format: functional
How it was run: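 Overnight BHI cultures (37 °C, stationary phase) washed and resuspended in PBS pH 7.3 at ~2 × 10^7 cells/mL. Incubated with increasing PS concentrations for 60 min in the dark at room temperature. Serial 10-fold dilutions plated in duplicate on BHI agar for CFU; at least three independent experiments.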

[13] = Drug uptake in human HFFF2 cells assessed as increase in red fluorescence at 5 uM incubated for 60 mins followed by irradiated with 13.5 J cm'-2 of blue light by flow cytometry; format: ADME, cell-based; conditions: hfff2, 1 h
[14] = Solubility of the compound in water; format: physicochemical; conditions: buffer

SMILES | Drug uptake [1] | Drug uptake (Escherichia coli [2]) | Activity (Staphylococcus aureus [3]) | Drug uptake [4] | Drug uptake (Staphylococcus aureus [5]) | Drug uptake [6] | Activity [7] | Drug uptake [8] | CFU/ml (Escherichia coli [9]) | IC50 [10] | Activity [11] | Activity (Escherichia coli [12]) | Drug uptake [13] | solubility [14]
C[n+]1ccc(-c2c3nc(c(-c4cc[n+](C)cc4)c4ccc([nH]4)c(-c4ccc(C(=O)O)cc4)c4ccc([nH]4)c(-c4cc[n+](C)cc4)c4nc2C=C4)C=C3)cc1 | Active | Not Active | Active | Active | Not Active | Not Active | Toxic | Active | 1 log reduction | 230 nM | Toxic | Active | Active | –
CC[C@H](C)[C@H](NC(=O)[C@H](Cc1ccc(O)cc1)NC(=O)[C@@H](NC(=O)[C@@H]1CCCN1C(=O)[C@H](CCCNC(=N)N)NC(=O)[C@H](CC(N)=O)NC(=O)[C@H](CC(N)=O)NC(=O)CNC(=O)c1ccc(-c2c3nc(c(-c4ccccc4)c4ccc([nH]4)c(-c4ccccc4)c4nc(c(-c5ccccc5)c5ccc2[nH]5)C=C4)C=C3)cc1)C(C)C)C(=O)N1CCC[C@H]1C(=O)N[C@@H](CCC(N)=O)C(=O)N1CCC[C@H]1C(=O)N[C@@H](CCCNC(=N)N)C(=O)N1CCC[C@H]1C(=O)N1CCC[C@H]1C(=O)N[C@@H](Cc1cnc[nH]1)C(=O)N1CCC[C@H]1C(=O)N[C@@H](CCCNC(=N)N)C(=O)N[C@@H](CC(C)C)C(=O)O ({Benzoyl(4-TriPhPorphyrinyl)}-GNNRPVYIPQPRPPHPRL-OH) | Active | – | – | Active | – | Active | – | Active | – | 21 nM | – | – | – | –
O=C(O)c1ccc(-c2c3nc(c(-c4ccccc4)c4ccc([nH]4)c(-c4ccccc4)c4nc(c(-c5ccccc5)c5ccc2[nH]5)C=C4)C=C3)cc1 | Active | Not Active | – | Active | Not Active | Not Active | Toxic | Active | – | 1270 nM | Toxic | – | Active | Insoluble
CC[C@H](C)[C@H](NC(=O)[C@H](Cc1ccc(O)cc1)NC(=O)[C@@H](NC(=O)[C@@H]1CCCN1C(=O)[C@H](CCCNC(=N)N)NC(=O)[C@H](CC(N)=O)NC(=O)[C@H](CC(N)=O)NC(=O)CNC(=O)c1ccc(-c2c3nc(c(-c4cc[n+](C)cc4)c4ccc([nH]4)c(-c4cc[n+](C)cc4)c4nc(c(-c5cc[n+](C)cc5)c5ccc2[nH]5)C=C4)C=C3)cc1)C(C)C)C(=O)N1CCC[C@H]1C(=O)N[C@@H](CCC(N)=O)C(=O)N1CCC[C@H]1C(=O)N[C@@H](CCCNC(=N)N)C(=O)N1CCC[C@H]1C(=O)N1CCC[C@H]1C(=O)N[C@@H](Cc1cncn1C)C(=O)N1CCC[C@H]1C(=O)N[C@@H](CCCNC(=N)N)C(=O)N[C@@H](CC(C)C)C(=O)O (X1-GNNRPVYIPQPRPP[His(π-Me)]PRL-OH) | Active | – | – | Active | – | Not Active | – | Active | – | 9 nM | – | – | – | –

Source: ChEMBL document CHEMBL3124889, “Synthesis, spectroscopic, and photophysical characterization and photosensitizing activity toward prokaryotic and eukaryotic cells of porphyrin-magainin and -buforin conjugates” (J Med Chem, 2014)
